{"data": "Assay results pooled from the literature", "target": "cAMP-dependent protein kinase catalytic subunit alpha (PRKACA, Homo sapiens, UniProt P17612)", "note": "Compare with care: the assays were run in different laboratories."}
{"SMILES": "Cc1ccc(C(=O)Nc2ccc(CN3CCN(C)CC3)c(C(F)(F)F)c2)cc1C#Cc1cnc2cccnn12", "read-out": "enzyme activity", "action": "inhibitor", "tested at": "23.5 nM", "quantity": "remaining activity", "value": "53%"}
{"SMILES": "Cc1ccc(C(=O)NCc2ccsc2)cc1C#Cc1cn(C(C)C)c2ncnc(N)c12", "read-out": "enzyme activity", "action": "inhibitor", "tested at": "1 µM", "quantity": "activity vs control", "value": "103%"}
{"SMILES": "C[C@@H](N)[C@H]1CC[C@H](C(=O)Nc2ccncc2)CC1", "read-out": "cell-free assay", "action": "inhibitor", "tested at": "0.5 µM", "quantity": "remaining signal", "value": "97.8%"}
{"SMILES": "COc1cc(Cl)c(C(=O)N[C@@H](CN[C@H]2CC[C@@H](N)CC2)Cc2ccc(C#N)cc2)cc1-c1ccc(CN[C@H](C)c2ccc(C)cc2)o1", "read-out": "enzyme activity", "action": "inhibitor", "tested at": "1 µM", "quantity": "remaining activity", "value": "106%"}
{"SMILES": "Cc1ccc(Nc2nccc(N(C)c3ccc4c(C)n(C)nc4c3)n2)cc1S(N)(=O)=O", "read-out": "enzyme activity", "action": "inhibitor", "tested at": "10 µM", "quantity": "inhibition", "value": "19%"}
{"SMILES": "O=C1Nc2ccc(Cl)cc2C1=Cc1cc(Cl)c(O)c(Cl)c1", "read-out": "cell-free assay", "tested at": "0.5 µM", "quantity": "remaining signal", "value": "101%"}
{"SMILES": "FC(F)(F)Oc1cccc(-c2cnc3ccc(-c4ccncc4)nn23)c1", "read-out": "enzyme activity", "action": "inhibitor", "technique": "radiometric", "tested at": "5 µM", "quantity": "activity vs control", "value": "106%"}
{"SMILES": "CC1=C(C#N)[C@@H](c2ccc3[nH]nc(C)c3c2)C(C#N)=C(c2ccc(Cl)cc2)N1", "read-out": "cell-free assay", "technique": "competition with immobilised ligand", "tested at": "1 µM", "quantity": "remaining binding", "value": "96.7%"}
{"SMILES": "COc1ccnn2ncc(-c3ccnc(N(C)C)n3)c12", "read-out": "cell-free assay", "tested at": "1 µM", "quantity": "remaining signal", "value": "100%"}
{"SMILES": "Nc1nc(Nc2ccccc2)sc1C(=O)c1c(F)cccc1F", "read-out": "enzyme activity", "action": "inhibitor", "tested at": "10 µM", "quantity": "remaining activity", "value": "90%"}
{"SMILES": "CCN(CC)c1ccc(C2=NNC(=O)CC2C)cc1[N+](=O)[O-] (stereo not drawn)", "read-out": "enzyme activity", "action": "inhibitor", "tested at": "10 µM", "quantity": "remaining activity", "value": "100%"}
{"SMILES": "CN(C)c1ncnc(-c2ccc3nc(Nc4cc(CN5CCN(C(=O)CC(F)(F)F)CC5)ccn4)[nH]c3c2)c1Cl", "read-out": "cell-free assay", "technique": "competition with immobilised ligand", "tested at": "1 µM", "quantity": "remaining binding", "value": "100%"}
{"SMILES": "COc1cc2ncnc(Nc3ccc(F)c(Cl)c3)c2cc1OCCCN1CCOCC1", "read-out": "cell-free assay", "tested at": "0.5 µM", "quantity": "remaining signal", "value": "96.3%"}
{"SMILES": "NS(=O)(=O)c1cc(NC(=O)Cc2ccccc2)ccc1Oc1cccc(Cl)c1", "read-out": "cell-free assay", "technique": "competition with immobilised ligand", "tested at": "1 µM", "quantity": "remaining binding", "value": "94%"}
{"SMILES": "Cn1c2c(Cl)c(Cl)ccc2c2cc[nH]c(=O)c21", "read-out": "thermal stability", "technique": "DSF", "tested at": "10 µM", "quantity": "ΔTm", "value": "0.8 °C"}
{"SMILES": "Nc1ncnc2occ(-c3ccc(NC(=O)Nc4cc(C(F)(F)F)ccc4F)cc3)c12", "read-out": "enzyme activity", "action": "inhibitor", "tested at": "20 µM", "quantity": "remaining activity", "value": "12%"}
{"SMILES": "CC(=O)C1=C(C)N(c2cccc(C(F)(F)F)c2)C(=O)N[C@@H]1c1ccc(C#N)nc1", "read-out": "cell-free assay", "technique": "competition with immobilised ligand", "tested at": "1 µM", "quantity": "remaining binding", "value": "92.3%"}
{"SMILES": "O=C(Nc1cnn(-c2csc(C(=O)NC3COC3)c2)c1)Nc1ccccc1Cl", "read-out": "enzyme activity", "action": "inhibitor", "tested at": "5 µM", "quantity": "remaining activity", "value": "99.8%"}
{"SMILES": "CC1(C)NC(=O)c2[nH]c3c(Cl)c(Cl)ccc3c2C1C#N (stereo not drawn)", "read-out": "thermal stability", "technique": "DSF", "tested at": "10 µM", "quantity": "ΔTm", "value": "1 °C"}
{"SMILES": "CCCS(=O)(=O)Nc1ccc(F)c(C(=O)c2c[nH]c3ncc(-c4ccc(Cl)cc4)cc23)c1F", "read-out": "enzyme activity", "action": "inhibitor", "tested at": "1 µM", "quantity": "inhibition", "value": "< 10%"}
{"SMILES": "CCCOc1ccc([C@H]2[C@H](C(=O)O)[C@@H](c3ccc4c(c3)OCO4)CN2CC(=O)Nc2c(CC)cccc2CC)cc1", "read-out": "cell-free assay", "technique": "competition with immobilised ligand", "tested at": "1 µM", "quantity": "remaining binding", "value": "100%"}
{"SMILES": "N[C@@H]1CCN(c2nccc(-c3cnn4ncccc34)n2)C1", "read-out": "cell-free assay", "tested at": "1 µM", "quantity": "remaining signal", "value": "96%"}
{"SMILES": "COc1cc(/C=C/C(=O)CC(=O)/C=C/c2ccc(O)c(OC)c2)ccc1O", "read-out": "enzyme activity", "action": "inhibitor", "tested at": "1 µM", "quantity": "activity vs control", "value": "94%"}
{"SMILES": "CC1=C(C#N)C(c2ccc3c(c2)c(NC(=O)c2ccccc2C)nn3C)C(C#N)=C(C)N1", "read-out": "cell-free assay", "technique": "competition with immobilised ligand", "tested at": "1 µM", "quantity": "remaining binding", "value": "77%"}
{"SMILES": "CCN1CCC2(CC1)NC(=O)c1c(c3ccc(Cl)c(Cl)c3n1C)C2C#N (racemic)", "read-out": "thermal stability", "technique": "DSF", "tested at": "10 µM", "quantity": "ΔTm", "value": "1.9 °C"}
{"SMILES": "COc1cc(Nc2cnc(C#N)c(O[C@H](C)CN(C)C)n2)ncc1-c1cnn(C)c1", "read-out": "enzyme activity", "action": "inhibitor", "technique": "radiometric", "tested at": "10 µM", "quantity": "remaining activity", "value": "78%"}
{"SMILES": "O=C(CSc1nc2nccnc2c(=O)n1CCc1ccccc1)Nc1nccs1", "read-out": "enzyme activity", "action": "inhibitor", "tested at": "10 µM", "quantity": "inhibition", "value": "6%"}
{"SMILES": "O=C(NS(=O)(=O)c1ccc(NCC2CCOCC2)c([N+](=O)[O-])c1)c1ccc(N2CCN(Cc3ccc(C(F)(F)F)cc3-c3ccc(Cl)cc3)CC2)cc1Oc1cnc2[nH]ccc2c1", "read-out": "cell-free assay", "technique": "competition with immobilised ligand", "tested at": "1 µM", "quantity": "remaining binding", "value": "76%"}
{"SMILES": "CN(c1ncccc1CNc1nc(Nc2ccc3c(c2)CC(=O)N3)ncc1C(F)(F)F)S(C)(=O)=O", "read-out": "enzyme activity", "action": "inhibitor", "tested at": "1 µM", "quantity": "inhibition", "value": "78.4%"}
{"SMILES": "COc1cc2ncnc(Nc3ccc(Oc4ccccc4)c(C)c3C)c2cc1OC", "read-out": "enzyme activity", "action": "inhibitor", "tested at": "1 µM", "quantity": "inhibition", "value": "4%"}
{"SMILES": "Cc1ccc(NC(=O)c2ccc(C)c(C(F)(F)F)c2)cc1C#Cc1nn(C2CCC(O)CC2)c2ncnc(N)c12 (stereo not drawn)", "read-out": "cell-free assay", "action": "inhibitor", "tested at": "10 µM", "quantity": "remaining signal", "value": "60%"}
{"SMILES": "Oc1cccc(-c2nc(N3CCOCC3)c3oc4ncccc4c3n2)c1", "read-out": "enzyme activity", "action": "inhibitor", "tested at": "10 µM", "quantity": "remaining activity", "value": "100%"}
{"SMILES": "Cn1cnc(Br)c1C1=CN(c2ncnc3[nH]cnc23)CCS1", "read-out": "enzyme activity", "action": "inhibitor", "technique": "radiometric", "tested at": "50 nM", "quantity": "inhibition", "value": "21.5%"}
{"SMILES": "CSc1nc(C)c(-c2ccnc(Nc3ccc(N4CCOCC4)cc3)c2)[nH]1", "read-out": "enzyme activity", "action": "inhibitor", "tested at": "10 µM", "quantity": "inhibition", "value": "5%"}
{"SMILES": "Cn1c2c(Cl)c(Cl)ccc2c2cn[nH]c(=O)c21", "read-out": "thermal stability", "technique": "DSF", "tested at": "10 µM", "quantity": "ΔTm", "value": "0.6 °C"}
{"SMILES": "CC(C)(C)C(=O)c1sc(NC2CCCCC2)nc1N", "read-out": "enzyme activity", "action": "inhibitor", "tested at": "10 µM", "quantity": "remaining activity", "value": "106%"}
{"SMILES": "Cn1c2c(c3ccc(Cl)c(Cl)c31)C(C#N)C1(CCCC1)NC2=O (stereo not drawn)", "read-out": "thermal stability", "technique": "DSF", "tested at": "10 µM", "quantity": "ΔTm", "value": "-0.6 °C"}
{"SMILES": "CCCCN(CCCC)C(=O)CN1C[C@H](c2cc(OC)c3c(c2)OCO3)[C@@H](C(=O)O)[C@@H]1CC(C)(C)CCC", "read-out": "cell-free assay", "technique": "competition with immobilised ligand", "tested at": "1 µM", "quantity": "remaining binding", "value": "100%"}
{"SMILES": "CNc1cccc2cc(C(=O)Nc3ccc(C(=O)O)cc3)c(=O)[nH]c12", "read-out": "enzyme activity", "action": "inhibitor", "tested at": "10 µM", "quantity": "inhibition", "value": "-8.1%"}
{"SMILES": "CC(C)(C)c1nc2c(s1)c1nc(N)ncc1c1ccc(NS(=O)(=O)c3c(F)cccc3F)c(F)c12", "read-out": "enzyme activity", "action": "inhibitor", "technique": "radiometric", "tested at": "1 µM", "quantity": "remaining activity", "value": "104%"}
{"SMILES": "CCN(CC)CCNC(=O)c1c(C)[nH]c(/C=C2\\C(=O)Nc3ccc(F)cc32)c1C", "read-out": "enzyme activity", "action": "inhibitor", "tested at": "10 µM", "quantity": "inhibition", "value": "59%"}
{"SMILES": "CN(C)C1CCN(CC#Cc2nn(C3CCCC3)c3nc(NCc4ccccc4)ncc23)C1 (stereo not drawn)", "read-out": "enzyme activity", "action": "inhibitor", "technique": "FRET", "tested at": "1 µM", "quantity": "inhibition", "value": "6%"}
